Source: ChEMBL document CHEMBL1165899, “Synthesis and antitumor evaluation of novel cyclic arylsulfonylureas: ADME-T and pharmacophore prediction” (2010)

Legend:
Assay type in all cases: functional
T47D = assay: Growth inhibition of human T47D cells at 10 uM after 48 hrs by sulforhodamine B assay relative to control; conditions: read-out: GI
In short: (§1)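 NCI 60-cell-line single-dose screen at 10 µM. Cells were plated at 5000–40,000 cells/well according to doubling time, in medium with 2 mM L-glutamine, and held 24 h at 37 °C, 5% CO₂, 100% humidity before drug. Time-zero plates were TCA-fixed. Exposure was 48 h, then TCA fixation and sulforhodamine B staining for 10 min, acetic acid washes, 10 mM trizma solubilization and A515. % inhibition = 100 − % activity, where 100% is the DMSO-solvent control.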

SR = assay: Growth inhibition of human SR cells at 10 uM after 48 hrs by sulforhodamine B assay relative to control; conditions: read-out: GI
HCT-116 = assay: Growth inhibition of human HCT116 cells at 10 uM after 48 hrs by sulforhodamine B assay relative to control; conditions: HCT-116, 48 h, read-out: GI
SK-MEL-5 = assay: Growth inhibition of human SK-MEL-5 cells at 10 uM after 48 hrs by sulforhodamine B assay relative to control; conditions: SK-MEL-5, 48 h, read-out: GI
M14 = assay: Growth inhibition of human M14 cells at 10 uM after 48 hrs by sulforhodamine B assay relative to control; conditions: M14, 48 h, read-out: GI
EKVX = assay: Growth inhibition of human EKVX cells at 10 uM after 48 hrs by sulforhodamine B assay relative to control; conditions: read-out: GI
NCI-H460 = assay: Growth inhibition of human NCI-H460 cells at 10 uM after 48 hrs by sulforhodamine B assay relative to control; conditions: NCI-H460, 48 h, read-out: GI
OVCAR-5 = assay: Growth inhibition of human OVCAR5 cells at 10 uM after 48 hrs by sulforhodamine B assay relative to control; conditions: OVCAR-5, 48 h, read-out: GI
MDA-MB-231 = assay: Growth inhibition of human MDA-MB-231 cells at 10 uM after 48 hrs by sulforhodamine B assay relative to control; conditions: MDA-MB-231, 48 h, read-out: GI
K562 = assay: Growth inhibition of human K562 cells at 10 uM after 48 hrs by sulforhodamine B assay relative to control; conditions: K562, 48 h, read-out: GI
U-251 = assay: Growth inhibition of human U251 cells at 10 uM after 48 hrs by sulforhodamine B assay relative to control; conditions: U-251, 48 h, read-out: GI; in short: as §1
Malme-3M = assay: Growth inhibition of human MALME-3M cells at 10 uM after 48 hrs by sulforhodamine B assay relative to control; conditions: read-out: GI
NCI/ADR-RES = assay: Growth inhibition of human NCI/ADR-RES cells at 10 uM after 48 hrs by sulforhodamine B assay relative to control; conditions: read-out: GI
MOLT-4 = assay: Growth inhibition of human MOLT4 cells at 10 uM after 48 hrs by sulforhodamine B assay relative to control; conditions: MOLT-4, 48 h, read-out: GI
HOP-92 = assay: Growth inhibition of human HOP92 cells at 10 uM after 48 hrs by sulforhodamine B assay relative to control; conditions: HOP-92, 48 h, read-out: GI
A549 = assay: Growth inhibition of human A549 cells at 10 uM after 48 hrs by sulforhodamine B assay relative to control; conditions: A549, 48 h, read-out: GI
SK-OV-3 = assay: Growth inhibition of human SKOV3 cells at 10 uM after 48 hrs by sulforhodamine B assay relative to control; conditions: SK-OV-3, 48 h, read-out: GI
MCF7 = assay: Growth inhibition of human MCF7 cells at 10 uM after 48 hrs by sulforhodamine B assay relative to control; conditions: MCF7, 48 h, read-out: GI
OVCAR-4 = assay: Growth inhibition of human OVCAR4 cells at 10 uM after 48 hrs by sulforhodamine B assay relative to control; conditions: OVCAR-4, 48 h, read-out: GI
KM12 = assay: Growth inhibition of human KM12 cells at 10 uM after 48 hrs by sulforhodamine B assay relative to control; conditions: KM12, 48 h, read-out: GI
ACHN = assay: Growth inhibition of human ACHN cells at 10 uM after 48 hrs by sulforhodamine B assay relative to control; conditions: read-out: GI
A498 = assay: Growth inhibition of human A498 cells at 10 uM after 48 hrs by sulforhodamine B assay relative to control; conditions: A498, 48 h, read-out: GI
UACC-62 = assay: Growth inhibition of human UACC62 cells at 10 uM after 48 hrs by sulforhodamine B assay relative to control; conditions: UACC-62, 48 h, read-out: GI; in short: as §1
OVCAR-8 = assay: Growth inhibition of human OVCAR8 cells at 10 uM after 48 hrs by sulforhodamine B assay relative to control; conditions: OVCAR-8, 48 h, read-out: GI
BT-549 = assay: Growth inhibition of human BT549 cells at 10 uM after 48 hrs by sulforhodamine B assay relative to control; conditions: BT-549, 48 h, read-out: GI
HCT-15 = assay: Growth inhibition of human HCT15 cells at 10 uM after 48 hrs by sulforhodamine B assay relative to control; conditions: HCT-15, 48 h, read-out: GI
SNB-19 = assay: Growth inhibition of human SNB19 cells at 10 uM after 48 hrs by sulforhodamine B assay relative to control; conditions: SNB-19, 48 h, read-out: GI
SF-268 = assay: Growth inhibition of human SF268 cells at 10 uM after 48 hrs by sulforhodamine B assay relative to control; conditions: SF-268, 48 h, read-out: GI
DU-145 = assay: Growth inhibition of human DU145 cells at 10 uM after 48 hrs by sulforhodamine B assay relative to control; conditions: DU-145, 48 h, read-out: GI
NCI-H322M = assay: Growth inhibition of human NCI-H322M cells at 10 uM after 48 hrs by sulforhodamine B assay relative to control; conditions: read-out: GI
[1] = Growth inhibition of human Hs 578T cells at 10 uM after 48 hrs by sulforhodamine B assay relative to control; conditions: read-out: GI
SK-MEL-2 = assay: Growth inhibition of human SK-MEL-2 cells at 10 uM after 48 hrs by sulforhodamine B assay relative to control; conditions: SK-MEL-2, 48 h, read-out: GI
OVCAR-3 = assay: Growth inhibition of human OVCAR-3 cells at 10 uM after 48 hrs by sulforhodamine B assay relative to control; conditions: OVCAR-3, 48 h, read-out: GI
COLO 205 = assay: Growth inhibition of human COLO205 cells at 10 uM after 48 hrs by sulforhodamine B assay relative to control; conditions: COLO 205, 48 h, read-out: GI
NCI-H226 = assay: Growth inhibition of human NCI-H226 cells at 10 uM after 48 hrs by sulforhodamine B assay relative to control; conditions: NCI-H226, 48 h, read-out: GI

SMILES: CN(C)c1ccc(/C=C2\NC(=O)N(S(=O)(=O)c3ccc(Cl)cc3)C2=O)cc1
- inhibition of growth at 10 µM (T47D): -9.29%
- inhibition of growth at 10 µM (SR): 34.7%
- inhibition of growth at 10 µM (HCT-116): -3.55%
- inhibition of growth at 10 µM (SK-MEL-5): -3.11%
- inhibition of growth at 10 µM (M14): 200%
- inhibition of growth at 10 µM (EKVX): 14.7%
- inhibition of growth at 10 µM (NCI-H460): -15.8%
- inhibition of growth at 10 µM (OVCAR-5): -4.44%
- inhibition of growth at 10 µM (MDA-MB-231): -2.18%
- inhibition of growth at 10 µM (K562): 8.89%
- inhibition of growth at 10 µM (U-251): -0.69%
- inhibition of growth at 10 µM (Malme-3M): -49.7%
- inhibition of growth at 10 µM (NCI/ADR-RES): -6.33%
- inhibition of growth at 10 µM (MOLT-4): 11.5%
- inhibition of growth at 10 µM (HOP-92): 11.2%
- inhibition of growth at 10 µM (A549): -8.84%
- inhibition of growth at 10 µM (SK-OV-3): -8.45%
- inhibition of growth at 10 µM (MCF7): -6.37%
- inhibition of growth at 10 µM (OVCAR-4): 7.93%
- inhibition of growth at 10 µM (KM12): -11.6%
- inhibition of growth at 10 µM (ACHN): -5.38%
- inhibition of growth at 10 µM (A498): -8.94%
- inhibition of growth at 10 µM (UACC-62): 3.93%
- inhibition of growth at 10 µM (OVCAR-8): -8.63%
- inhibition of growth at 10 µM (BT-549): 4.63%
- inhibition of growth at 10 µM (HCT-15): 1.55%
- inhibition of growth at 10 µM (SNB-19): -6.78%
- inhibition of growth at 10 µM (SF-268): -21.6%
- inhibition of growth at 10 µM (DU-145): -4.25%
- inhibition of growth at 10 µM (NCI-H322M): -16.5%
- inhibition of growth at 10 µM [1]: 14.1%
- inhibition of growth at 10 µM (SK-MEL-2): 1.29%
- inhibition of growth at 10 µM (OVCAR-3): -13.9%
- inhibition of growth at 10 µM (COLO 205): -14.7%
- inhibition of growth at 10 µM (NCI-H226): -9.94%
